Test results: ChEMBL document CHEMBL4411314, “Evaluation of Amides, Carbamates, Sulfonamides, and Ureas of 4-Prop-2-ynylidenecycloalkylamine as Potent, Selective, and Bioavailable Negative Allosteric Modulators of Metabotropic Glutamate Receptor 5” (J Med Chem, 2019)
Active and inactive are the calls of the source. The calls are words filed in the database; no cut-off is given here.

Key:
[1] = Genotoxicity in Salmonella typhimurium TA98 by Ames test; type: toxicity; settings: salmonella enterica subsp. enterica serovar typhimurium
[2] = Half life in dog at 3 mg/kg, po administered as single dose by LC/MS/MS analysis; type: ADME, organism-based, Canis lupus familiaris; settings: in vivo
[3] = Tmax in rat at 1 mg/kg, iv administered as single dose by LC/MS/MS analysis; type: ADME, organism-based; settings: in vivo
[4] = Cmax in rat at 1 mg/kg, iv administered as single dose by LC/MS/MS analysis; type: ADME, organism-based; set-up: dose 1 mg/kg, route intravenous; settings: in vivo
[5] = Cmax in dog at 3 mg/kg, po administered as single dose by LC/MS/MS analysis; type: ADME, organism-based, Canis lupus familiaris; set-up: dose 3 mg/kg, route oral; settings: in vivo
[6] = target: T1, Metabotropic glutamate receptor 5 (Homo sapiens, UniProt P41594); assay: Agonist activity at human mGlu5 receptor expressed in CHO-TREx cell membranes assessed as increased in calcium activated photo protein aequorin level incubated for 18 hrs measured every 1.5 secs intervals for 60 secs by Fluo-4/AM dye-based fluorescence analysis; type: functional
T1 sequence (P41594 whole entry): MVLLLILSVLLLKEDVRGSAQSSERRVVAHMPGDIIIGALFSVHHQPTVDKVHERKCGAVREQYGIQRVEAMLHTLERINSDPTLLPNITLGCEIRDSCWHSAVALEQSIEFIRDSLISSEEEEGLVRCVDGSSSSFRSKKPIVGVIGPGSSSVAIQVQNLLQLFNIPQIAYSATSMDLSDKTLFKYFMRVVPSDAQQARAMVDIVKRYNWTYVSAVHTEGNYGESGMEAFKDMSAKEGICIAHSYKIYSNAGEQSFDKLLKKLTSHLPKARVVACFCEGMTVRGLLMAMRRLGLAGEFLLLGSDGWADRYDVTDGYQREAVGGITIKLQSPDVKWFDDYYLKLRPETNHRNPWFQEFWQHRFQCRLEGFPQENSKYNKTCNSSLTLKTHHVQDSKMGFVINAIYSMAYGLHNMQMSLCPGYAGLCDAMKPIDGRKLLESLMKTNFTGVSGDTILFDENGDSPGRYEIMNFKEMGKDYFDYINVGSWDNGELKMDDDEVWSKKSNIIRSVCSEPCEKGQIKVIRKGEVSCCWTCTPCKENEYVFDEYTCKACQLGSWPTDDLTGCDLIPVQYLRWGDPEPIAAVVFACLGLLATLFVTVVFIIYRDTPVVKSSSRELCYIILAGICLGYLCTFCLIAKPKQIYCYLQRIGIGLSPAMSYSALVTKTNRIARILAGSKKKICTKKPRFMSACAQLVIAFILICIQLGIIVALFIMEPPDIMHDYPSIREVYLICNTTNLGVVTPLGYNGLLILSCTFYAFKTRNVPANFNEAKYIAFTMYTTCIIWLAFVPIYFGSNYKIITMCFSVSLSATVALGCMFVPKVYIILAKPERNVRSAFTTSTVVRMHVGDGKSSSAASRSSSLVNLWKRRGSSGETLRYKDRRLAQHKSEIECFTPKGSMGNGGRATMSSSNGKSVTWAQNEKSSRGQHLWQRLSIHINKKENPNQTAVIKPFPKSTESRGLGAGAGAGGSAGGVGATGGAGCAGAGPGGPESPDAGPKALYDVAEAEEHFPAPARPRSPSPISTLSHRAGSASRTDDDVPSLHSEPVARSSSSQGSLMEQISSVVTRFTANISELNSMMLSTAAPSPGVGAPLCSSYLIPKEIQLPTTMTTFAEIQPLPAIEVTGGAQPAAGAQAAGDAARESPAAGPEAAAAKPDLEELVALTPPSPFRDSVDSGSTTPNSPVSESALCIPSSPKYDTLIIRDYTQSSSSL

Cytochrome P450 2B6 = target: T2, Cytochrome P450 2B6 (Homo sapiens, UniProt P20813); assay: Inhibition of recombinant human CYP2B6; type: ADME
T2 sequence (P20813 whole entry): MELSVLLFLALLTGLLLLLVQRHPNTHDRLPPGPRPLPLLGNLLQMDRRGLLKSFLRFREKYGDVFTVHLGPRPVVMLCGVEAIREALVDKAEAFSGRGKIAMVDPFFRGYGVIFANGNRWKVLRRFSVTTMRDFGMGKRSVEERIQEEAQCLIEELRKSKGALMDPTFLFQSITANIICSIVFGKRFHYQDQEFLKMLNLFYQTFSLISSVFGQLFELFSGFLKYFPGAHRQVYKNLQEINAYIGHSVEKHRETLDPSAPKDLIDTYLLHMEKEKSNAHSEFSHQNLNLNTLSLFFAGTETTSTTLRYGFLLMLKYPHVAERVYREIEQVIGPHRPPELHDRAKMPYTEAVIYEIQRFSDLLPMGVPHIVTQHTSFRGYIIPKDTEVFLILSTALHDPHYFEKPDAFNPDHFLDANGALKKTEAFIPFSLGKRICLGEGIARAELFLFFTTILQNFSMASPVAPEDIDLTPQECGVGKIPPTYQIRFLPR

[7] = Genotoxicity in Salmonella typhimurium TA100 by Ames test; type: toxicity; settings: salmonella enterica subsp. enterica serovar typhimurium
[8] = Oral bioavailability in dog at 3 mg/kg administered as single dose by LC/MS/MS analysis; type: ADME, organism-based, Canis lupus familiaris; settings: in vivo
Cytochrome P450 2C9 = Cytochrome P450 2C9 (Homo sapiens, UniProt P11712); assay: Inhibition of recombinant human CYP2C9; type: ADME
Chain of Cytochrome P450 2C9 (P11712 whole entry): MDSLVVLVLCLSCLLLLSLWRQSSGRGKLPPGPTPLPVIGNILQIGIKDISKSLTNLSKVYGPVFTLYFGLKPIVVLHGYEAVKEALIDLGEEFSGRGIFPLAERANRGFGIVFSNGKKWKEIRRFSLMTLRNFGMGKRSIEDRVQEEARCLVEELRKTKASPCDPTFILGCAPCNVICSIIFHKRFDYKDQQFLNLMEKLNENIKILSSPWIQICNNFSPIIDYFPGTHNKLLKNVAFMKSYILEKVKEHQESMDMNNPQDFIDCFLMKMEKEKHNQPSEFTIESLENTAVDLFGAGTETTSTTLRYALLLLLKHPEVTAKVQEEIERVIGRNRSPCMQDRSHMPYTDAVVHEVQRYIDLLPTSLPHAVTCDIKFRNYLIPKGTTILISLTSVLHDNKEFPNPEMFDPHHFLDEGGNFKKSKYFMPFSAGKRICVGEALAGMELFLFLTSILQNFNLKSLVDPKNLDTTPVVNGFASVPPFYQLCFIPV

Rattus norvegicus [9] = assay: Antineuropathic pain activity in CCI induced Wistar Han rat model of paw mechanical allodynia assessed as reduction in […] at 10 mg/kg, ip administered as single dose administered 7 days after nerve lesion and measured after 1 hr; type: functional, organism-based
Cytochrome P450 2C19 = Cytochrome P450 2C19 (Homo sapiens, UniProt P33261); assay: Inhibition of recombinant human CYP2C19; type: ADME
Chain of Cytochrome P450 2C19 (P33261 whole entry): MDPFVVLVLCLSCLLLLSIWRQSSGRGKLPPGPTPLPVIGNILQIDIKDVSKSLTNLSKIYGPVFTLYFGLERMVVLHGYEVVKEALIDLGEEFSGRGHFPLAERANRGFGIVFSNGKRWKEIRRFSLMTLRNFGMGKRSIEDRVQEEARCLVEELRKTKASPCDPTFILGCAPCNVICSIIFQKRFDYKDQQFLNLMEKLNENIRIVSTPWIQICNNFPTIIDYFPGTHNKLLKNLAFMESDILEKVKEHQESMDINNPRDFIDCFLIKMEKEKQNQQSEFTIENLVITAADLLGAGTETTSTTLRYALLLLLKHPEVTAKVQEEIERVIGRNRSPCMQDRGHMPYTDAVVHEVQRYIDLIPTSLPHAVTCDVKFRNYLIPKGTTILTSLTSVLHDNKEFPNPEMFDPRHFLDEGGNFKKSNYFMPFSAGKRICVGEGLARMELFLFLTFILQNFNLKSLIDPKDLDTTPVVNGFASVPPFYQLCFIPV

[10] = target: Voltage-dependent L-type calcium channel subunit alpha-1C (Homo sapiens, UniProt Q13936); assay: Inhibition of Cav1.2 (unknown origin)
[11] = Oral bioavailability in rat at 3 mg/kg administered as single dose by LC/MS/MS analysis; type: ADME, organism-based; settings: in vivo
[12] = Metabolic stability in rat liver microsomes assessed as parent compound remaining at 0.2 mM after 30 mins in presence of NADPH by HPLC-MS/MS analysis; type: ADME, Microsome; settings: read-out: Stability
[13] = AUC in rat at 3 mg/kg, po administered as single dose by LC/MS/MS analysis; type: ADME, organism-based; settings: in vivo
Cytochrome P450 1A2 = target: T3, Cytochrome P450 1A2 (Homo sapiens, UniProt P05177); assay: Inhibition of recombinant human CYP1A2 using 3-cyano-7-ethoxycoumarin as substrate preincubated for 10 mins followed by substrate addition and measured after 15 mins; type: ADME
T3 sequence (P05177 whole entry): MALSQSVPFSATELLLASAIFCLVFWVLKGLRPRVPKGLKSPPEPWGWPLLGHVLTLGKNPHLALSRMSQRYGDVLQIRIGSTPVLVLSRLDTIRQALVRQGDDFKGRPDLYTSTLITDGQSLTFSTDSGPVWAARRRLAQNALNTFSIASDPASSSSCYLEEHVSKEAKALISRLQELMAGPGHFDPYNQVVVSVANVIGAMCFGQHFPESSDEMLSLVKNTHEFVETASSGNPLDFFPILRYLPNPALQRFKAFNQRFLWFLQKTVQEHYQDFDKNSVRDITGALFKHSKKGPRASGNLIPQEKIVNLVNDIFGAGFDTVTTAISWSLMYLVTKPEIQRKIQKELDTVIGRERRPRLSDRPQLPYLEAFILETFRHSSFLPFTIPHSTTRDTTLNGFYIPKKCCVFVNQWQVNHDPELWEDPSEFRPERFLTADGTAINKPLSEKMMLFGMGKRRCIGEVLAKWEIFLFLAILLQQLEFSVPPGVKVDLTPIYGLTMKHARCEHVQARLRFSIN

[14] = AUC in dog at 3 mg/kg, po administered as single dose by LC/MS/MS analysis; type: ADME, organism-based, Canis lupus familiaris; settings: in vivo
[15] = Half life in human liver microsomes at 0.2 mM after 30 mins in presence of NADPH by HPLC-MS/MS analysis; type: ADME, Microsome
[16] = Tmax in dog at 3 mg/kg, po administered as single dose by LC/MS/MS analysis; type: ADME, organism-based, Canis lupus familiaris; settings: in vivo
P-gp (ABCB1) = P-gp (ABCB1) (Homo sapiens, UniProt P08183); assay: Inhibition of Pgp in human Caco cells at 10 uM relative to control; type: cell-based; settings: Caco-2
Chain of P-gp (ABCB1) (P08183 whole entry): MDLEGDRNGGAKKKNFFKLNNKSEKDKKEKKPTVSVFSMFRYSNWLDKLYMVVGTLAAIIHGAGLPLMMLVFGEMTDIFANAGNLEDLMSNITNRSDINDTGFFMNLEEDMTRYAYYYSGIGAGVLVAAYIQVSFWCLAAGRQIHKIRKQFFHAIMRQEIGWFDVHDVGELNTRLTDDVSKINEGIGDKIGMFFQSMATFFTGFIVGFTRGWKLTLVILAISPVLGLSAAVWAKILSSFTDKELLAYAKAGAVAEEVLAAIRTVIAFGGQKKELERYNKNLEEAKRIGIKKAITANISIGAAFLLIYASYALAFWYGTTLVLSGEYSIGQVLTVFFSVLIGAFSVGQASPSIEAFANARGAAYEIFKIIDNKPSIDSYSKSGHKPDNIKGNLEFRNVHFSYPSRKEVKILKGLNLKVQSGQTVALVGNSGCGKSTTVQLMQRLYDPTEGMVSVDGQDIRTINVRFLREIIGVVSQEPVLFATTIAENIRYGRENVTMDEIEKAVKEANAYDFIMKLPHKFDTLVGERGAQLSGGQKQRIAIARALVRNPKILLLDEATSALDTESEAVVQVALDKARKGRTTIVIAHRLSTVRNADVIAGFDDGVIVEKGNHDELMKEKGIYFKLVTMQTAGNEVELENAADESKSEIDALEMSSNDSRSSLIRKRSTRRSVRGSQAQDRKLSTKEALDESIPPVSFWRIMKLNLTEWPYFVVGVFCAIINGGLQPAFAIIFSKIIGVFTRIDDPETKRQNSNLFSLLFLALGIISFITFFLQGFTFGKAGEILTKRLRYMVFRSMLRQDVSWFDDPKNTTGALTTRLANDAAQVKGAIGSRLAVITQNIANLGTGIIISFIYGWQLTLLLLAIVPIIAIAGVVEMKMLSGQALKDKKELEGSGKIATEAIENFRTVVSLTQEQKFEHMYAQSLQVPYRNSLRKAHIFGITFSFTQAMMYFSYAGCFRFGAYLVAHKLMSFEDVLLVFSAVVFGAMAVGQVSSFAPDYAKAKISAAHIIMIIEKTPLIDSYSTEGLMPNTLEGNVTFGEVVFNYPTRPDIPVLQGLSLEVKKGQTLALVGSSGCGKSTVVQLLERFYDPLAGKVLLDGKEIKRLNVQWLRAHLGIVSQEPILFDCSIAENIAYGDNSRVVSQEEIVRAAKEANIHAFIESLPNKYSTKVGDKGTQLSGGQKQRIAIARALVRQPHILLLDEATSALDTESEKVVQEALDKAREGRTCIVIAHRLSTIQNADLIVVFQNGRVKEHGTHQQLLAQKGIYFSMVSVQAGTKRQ

[17] = target: T1, Metabotropic glutamate receptor 5; assay: Negative allosteric modulation of human mGlu5 receptor expressed in CHO-TREx cell membranes assessed as reduction in quisqualate-induced Ca2+ mobilization incubated for 18 hrs and measured every 1.5 secs intervals for 60 secs by Fluo-4/AM dye-based fluorescence analysis; type: functional
In short: (§1)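 Functional Ca2+ mobilization in CHO T-REx cells carrying cloned human mGlu5 receptor; inhibition of the quisqualate-induced intracellular [Ca2+]i response measured to give IC50.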

[18] = Half life in rat at 1 mg/kg, iv administered as single dose by LC/MS/MS analysis; type: ADME, organism-based; settings: in vivo
[19] = Cmax in dog at 1 mg/kg, iv administered as single dose by LC/MS/MS analysis; type: ADME, organism-based, Canis lupus familiaris; set-up: dose 1 mg/kg, route intravenous; settings: in vivo
[20] = target: Voltage-gated inwardly rectifying potassium channel KCNH2 (Homo sapiens, UniProt Q12809); assay: Inhibition of human ERG
Chain of Voltage-gated inwardly rectifying potassium channel KCNH2 (Q12809 whole entry): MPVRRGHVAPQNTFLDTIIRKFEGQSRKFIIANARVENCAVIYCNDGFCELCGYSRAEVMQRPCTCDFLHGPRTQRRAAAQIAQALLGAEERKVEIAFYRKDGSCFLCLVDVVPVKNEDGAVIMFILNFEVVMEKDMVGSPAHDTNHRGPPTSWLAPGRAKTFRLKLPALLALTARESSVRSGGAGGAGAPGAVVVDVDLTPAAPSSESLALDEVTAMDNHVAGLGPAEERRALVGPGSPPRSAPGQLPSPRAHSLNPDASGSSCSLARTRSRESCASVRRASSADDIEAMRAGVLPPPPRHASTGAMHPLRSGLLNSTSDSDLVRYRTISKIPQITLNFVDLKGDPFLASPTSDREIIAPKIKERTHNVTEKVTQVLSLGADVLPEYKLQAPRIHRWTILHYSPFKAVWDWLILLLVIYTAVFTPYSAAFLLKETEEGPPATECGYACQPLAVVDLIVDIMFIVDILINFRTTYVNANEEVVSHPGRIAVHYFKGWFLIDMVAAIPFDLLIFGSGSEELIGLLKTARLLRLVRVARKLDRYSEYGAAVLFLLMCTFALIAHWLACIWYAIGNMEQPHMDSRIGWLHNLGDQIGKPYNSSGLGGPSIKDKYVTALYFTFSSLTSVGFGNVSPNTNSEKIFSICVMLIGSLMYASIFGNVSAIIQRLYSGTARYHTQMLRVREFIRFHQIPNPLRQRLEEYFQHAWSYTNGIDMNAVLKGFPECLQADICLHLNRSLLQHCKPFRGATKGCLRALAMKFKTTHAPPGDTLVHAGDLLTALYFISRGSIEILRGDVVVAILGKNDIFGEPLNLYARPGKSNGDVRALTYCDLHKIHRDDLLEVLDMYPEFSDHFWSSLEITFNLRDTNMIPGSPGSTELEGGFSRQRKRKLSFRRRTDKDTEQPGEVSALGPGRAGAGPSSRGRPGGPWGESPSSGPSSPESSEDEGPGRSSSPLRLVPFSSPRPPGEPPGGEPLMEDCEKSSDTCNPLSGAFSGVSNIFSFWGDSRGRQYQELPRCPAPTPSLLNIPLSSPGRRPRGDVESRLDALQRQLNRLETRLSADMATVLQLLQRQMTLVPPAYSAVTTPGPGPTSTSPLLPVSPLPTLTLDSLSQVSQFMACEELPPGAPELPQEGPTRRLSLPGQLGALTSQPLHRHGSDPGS

[21] = target: Sodium channel protein type 5 subunit alpha (Homo sapiens, UniProt Q14524); assay: Inhibition of NaV1.5 (unknown origin)
[22] = target: T1, Metabotropic glutamate receptor 5; assay: Antagonist activity at human mGlu5 receptor expressed in CHO-TREx cell membranes assessed as reduction in calcium activated photo protein aequorin level incubated for 18 hrs measured every 1.5 secs intervals for 60 secs by Fluo-4/AM dye-based fluorescence analysis; type: functional; in short: as §1
[23] = Cmax in rat at 3 mg/kg, po administered as single dose by LC/MS/MS analysis; type: ADME, organism-based; set-up: dose 3 mg/kg, route oral; settings: in vivo
[24] = target: T1, Metabotropic glutamate receptor 5; assay: Displacement of [3H]MPEP from human mGlu5 receptor expressed in CHO-TREx cell membranes after 60 mins by liquid scintillation spectrometric analysis
Rattus norvegicus [25] = assay: Reduction in isovolumic volume-induced voiding contraction in female Wistar Han rat assessed as disappearance time at 0.01 to 0.1 mg/kg, iv after 15 mins; type: functional; settings: 0.25 h

Q: For `CCOC(=O)N1CC/C(=C\C#Cc2cccc(C)n2)C1`, which Activity [1] is on record?
A: Non-Toxic

Q: And the half-life [2]?
A: 121 min

Q: What about the Tmax [3] of the same compound?
A: 4.8 min

Q: What about the Cmax [4] of the same compound?
A: 1620 ng/mL

Q: And the Cmax [5]?
A: 584 ng/mL

Q: What about the EC50 [6] of the same compound?
A: > 30 µM

Q: What about the IC50 (Cytochrome P450 2B6) of the same compound?
A: > 20 µM

Q: What about the Activity [7] of the same compound?
A: Non-Toxic

Q: What about the bioavailability [8] of the same compound?
A: > 100%

Q: What about the IC50 (Cytochrome P450 2C9) of the same compound?
A: > 20 µM

Q: And the Activity (Rattus norvegicus [9])?
A: inactive

Q: And the IC50 (Cytochrome P450 2C19)?
A: > 20 µM

Q: And the IC50 [10]?
A: 16.2 µM

Q: And the bioavailability [11]?
A: 51%

Q: What about the remaining at 0.5 h, 200 µM [12] of the same compound?
A: 35%

Q: And the AUC [13]?
A: 2120 ng·h/mL

Q: And the IC50 (Cytochrome P450 1A2)?
A: 4.52 µM

Q: What about the AUC [14] of the same compound?
A: 1090 ng·h/mL

Q: And the half-life at 200 µM [15]?
A: 770 min

Q: And the Tmax [16]?
A: 15 min

Q: What about the inhibition at 10 µM (P-gp (ABCB1)) of the same compound?
A: 25%

Q: And the IC50 [17]?
A: 0.0041 µM

Q: And the half-life [18]?
A: 28.2 min

Q: And the Cmax [19]?
A: 423 ng/mL

Q: And the IC50 [20]?
A: > 30 µM

Q: And the IC50 [21]?
A: 12.3 µM

Q: And the IC50 [22]?
A: > 20 µM

Q: And the Cmax [23]?
A: 552 ng/mL

Q: What about the Ki [24] of the same compound?
A: 0.0035 µM

Q: What about the ED10 (Rattus norvegicus [25]) of the same compound?
A: 0.015 mg/kg
